In brackets after ≈: the same amount, converted by molar mass.
Experiments:
Enterobacter cloacae = assay: Antibacterial activity against gram negative organism, […] (MA2646); assay type: functional
Escherichia coli = assay: Antibacterial activity was determined against gram negative organism, E. coli(vogel); assay type: functional
Outline: (§1)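 MIC by standard microtitration against a panel of 10 representative Gram-negative and Gram-positive organisms; values reported in µg/mL.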

Klebsiella pneumoniae = assay: Antibacterial activity was determined against gram negative organism, K. pneumoniae (MGH-2); assay type: functional; outline: as §1
Pseudomonas aeruginosa = assay: Antibacterial activity was determined against gram negative organism, Pseudomonas aeruginosa (UI-18); assay type: functional; outline: as §1
Bacteria = assay: Antibacterial activity was determined against gram negative organism, Providencia rettgeri. (M1771); assay type: functional; outline: as §1
Streptococcus pneumoniae = assay: Antibacterial activity was determined against gram positive organism, Streptococcus pneumoniae (SV-1); assay type: functional; outline: as §1
Enterococcus faecalis = assay: Antibacterial activity was determined against gram positive organism, Streptococcus faecalis (MGH-2); assay type: functional; outline: as §1
Streptococcus pyogenes = assay: Antibacterial activity was determined against gram positive organism, Streptococcus pyogenes (C203); assay type: functional; outline: as §1
Staphylococcus aureus [1] = assay: Antibacterial activity was determined against gram positive organism, Staphylococcus aureus (H228); assay type: functional; outline: as §1
Staphylococcus aureus [2] = assay: Antibacterial activity was determined against gram positive organism, Staphylococcus aureus (UC76); assay type: functional; outline: as §1
[3] = MIC ratio measured as the mean MICs of gram-negative bacteria; assay type: functional
Outline: (§2)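 Geometric mean of the MICs (µg/mL) over the Gram-negative or the Gram-positive strains of the 10-organism microtitration panel, calculated separately for each class.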

[4] = MIC ratio measured as the mean MICs of gram-positive bacteria; assay type: functional; outline: as §2
[5] = biological target: DNA gyrase (Escherichia coli) (UniProt P0AES6+P0AES4)

Row | SMILES | MIC (Enterobacter cloacae) [µg/mL] | MIC (Escherichia coli) [µg/mL] | MIC (Klebsiella pneumoniae) [µg/mL] | MIC (Pseudomonas aeruginosa) [µg/mL] | MIC (Bacteria) [µg/mL] | MIC (Streptococcus pneumoniae) [µg/mL] | MIC (Enterococcus faecalis) [µg/mL] | MIC (Streptococcus pyogenes) [µg/mL] | MIC (Staphylococcus aureus [1]) [µg/mL] | MIC (Staphylococcus aureus [2]) [µg/mL] | Ratio [3] | Ratio [4] | DNA cleavage [5] [µg/mL]
1 | NC1CCN(c2cc3c(cc2F)c(=O)c(C(=O)O)cn3-c2ccc(F)cc2F)C1 (stereo not given) | 0.05 (≈ 0.124 µM) | 0.025 (≈ 0.062 µM) | 0.05 (≈ 0.124 µM) | 0.4 (≈ 0.992 µM) | 0.1 (≈ 0.248 µM) | 0.025 (≈ 0.062 µM) | 0.1 (≈ 0.248 µM) | 0.025 (≈ 0.062 µM) | 0.05 (≈ 0.124 µM) | 0.013 (≈ 0.0322 µM) | 0.076 | 0.033 | –
2 | CC1CN(c2cc3c(cc2F)c(=O)c(C(=O)O)cn3-c2ccc(F)cc2F)CCN1 (stereo not given) [TEMAFLOXACIN] | 0.05 (≈ 0.12 µM) | 0.05 (≈ 0.12 µM) | 0.1 (≈ 0.24 µM) | 1.6 (≈ 3.83 µM) | 0.2 (≈ 0.479 µM) | 0.1 (≈ 0.24 µM) | 0.2 (≈ 0.479 µM) | 0.1 (≈ 0.24 µM) | 0.1 (≈ 0.24 µM) | 0.025 (≈ 0.0599 µM) | 0.15 | 0.087 | 0.75
3 | CC1CN(c2c(F)cc3c(=O)c(C(=O)O)cn(C4CC4)c3c2F)CCN1 (stereo not given) | 0.05 (≈ 0.138 µM) | – | – | 0.4 (≈ 1.1 µM) | 0.1 (≈ 0.275 µM) | 0.4 (≈ 1.1 µM) | 0.4 (≈ 1.1 µM) | 0.4 (≈ 1.1 µM) | 0.2 (≈ 0.55 µM) | 0.1 (≈ 0.275 µM) | 0.066 | 0.26 | 1
4 | CCNCC1CCN(c2cc3c(cc2F)c(=O)c(C(=O)O)cn3-c2ccc(F)cc2F)C1 (stereo not given) | 0.4 (≈ 0.898 µM) | 0.2 (≈ 0.449 µM) | 0.8 (≈ 1.8 µM) | 3.1 (≈ 6.96 µM) | 1.6 (≈ 3.59 µM) | 0.1 (≈ 0.224 µM) | 0.2 (≈ 0.449 µM) | 0.1 (≈ 0.224 µM) | 0.1 (≈ 0.224 µM) | 0.025 (≈ 0.0561 µM) | 0.79 | 0.087 | –
5 | CCn1cc(C(=O)O)c(=O)c2c(C)c(F)c(N3CCNCC3)cc21 | 0.2 (≈ 0.6 µM) | 0.1 (≈ 0.3 µM) | 0.4 (≈ 1.2 µM) | 1.6 (≈ 4.8 µM) | 0.4 (≈ 1.2 µM) | 3.1 (≈ 9.3 µM) | 1.6 (≈ 4.8 µM) | 6.3 (≈ 18.9 µM) | 3.1 (≈ 9.3 µM) | 0.4 (≈ 1.2 µM) | 0.35 | 2.08 | 3
6 | CC1(CN)CCN(c2cc3c(cc2F)c(=O)c(C(=O)O)cn3C2CC2)C1 (stereo not given) | 0.8 (≈ 2.23 µM) | 0.2 (≈ 0.556 µM) | 0.4 (≈ 1.11 µM) | 0.8 (≈ 2.23 µM) | 0.8 (≈ 2.23 µM) | 0.025 (≈ 0.0696 µM) | 0.1 (≈ 0.278 µM) | 0.05 (≈ 0.139 µM) | – | – | 0.53 | 0.044 | 3
7 | CCn1cc(C(=O)O)c(=O)c2cc(F)c(N3CCNCC3)cc21 [NORFLOXACIN] | – | – | – | – | 0.025 (≈ 0.0783 µM) | – | – | – | – | – | 0.057 | 0.61 | 1
8 | CCc1c(F)c(N2CCC(N)C2)cc2c1c(=O)c(C(=O)O)cn2C1CC1 (stereo not given) | 0.8 (≈ 2.23 µM) | 0.4 (≈ 1.11 µM) | 1.6 (≈ 4.45 µM) | 12.5 (≈ 34.8 µM) | 6.3 (≈ 17.5 µM) | 1.6 (≈ 4.45 µM) | 25 (≈ 69.6 µM) | 3.1 (≈ 8.63 µM) | 12.5 (≈ 34.8 µM) | 3.1 (≈ 8.63 µM) | 2.09 | 5.45 | –
9 | Cc1c(F)c(N2CCC(N)C2)c(Cl)c2c1c(=O)c(C(=O)O)cn2C1CC1 (stereo not given) | 0.05 (≈ 0.132 µM) | 0.013 (≈ 0.0342 µM) | 0.05 (≈ 0.132 µM) | 0.2 (≈ 0.527 µM) | 0.05 (≈ 0.132 µM) | 0.025 (≈ 0.0658 µM) | 0.05 (≈ 0.132 µM) | 0.05 (≈ 0.132 µM) | 0.025 (≈ 0.0658 µM) | 0.013 (≈ 0.0342 µM) | 0.05 | 0.029 | 0.3
10 | CCn1cc(C(=O)O)c(=O)c2cc(F)c(N3CC(C)NC(C)C3)cc21 (stereo not given) | 0.2 (≈ 0.576 µM) | 0.2 (≈ 0.576 µM) | 0.4 (≈ 1.15 µM) | 6.3 (≈ 18.1 µM) | 0.8 (≈ 2.3 µM) | 1.6 (≈ 4.61 µM) | 1.6 (≈ 4.61 µM) | 1.6 (≈ 4.61 µM) | 1.6 (≈ 4.61 µM) | 0.4 (≈ 1.15 µM) | 0.6 | 1.21 | –
11 | O=C(O)c1cn(-c2ccc(F)cc2F)c2cc(N3CCNCC3)c(F)cc2c1=O | 0.05 (≈ 0.124 µM) | 0.05 (≈ 0.124 µM) | 0.1 (≈ 0.248 µM) | 0.8 (≈ 1.98 µM) | 0.1 (≈ 0.248 µM) | 0.1 (≈ 0.248 µM) | 0.4 (≈ 0.992 µM) | 0.2 (≈ 0.496 µM) | 0.4 (≈ 0.992 µM) | 0.05 (≈ 0.124 µM) | 0.11 | 0.17 | –
12 | CCc1c(F)c(N2CCNCC2)cc2c1c(=O)c(C(=O)O)cn2C1CC1 | 0.8 (≈ 2.23 µM) | 0.4 (≈ 1.11 µM) | 1.6 (≈ 4.45 µM) | 12.5 (≈ 34.8 µM) | 6.3 (≈ 17.5 µM) | 12.5 (≈ 34.8 µM) | > 25 | 25 (≈ 69.6 µM) | 25 (≈ 69.6 µM) | 6.3 (≈ 17.5 µM) | 1.91 | 16.2 | –
13 | CCc1c(F)c(N2CCNC(C)C2)cc2c1c(=O)c(C(=O)O)cn2C1CC1 (stereo not given) | 0.8 (≈ 2.14 µM) | 0.4 (≈ 1.07 µM) | 1.6 (≈ 4.28 µM) | 6.3 (≈ 16.9 µM) | 6.3 (≈ 16.9 µM) | 12.5 (≈ 33.5 µM) | > 25 | 25 (≈ 66.9 µM) | 6.3 (≈ 16.9 µM) | 3.1 (≈ 8.3 µM) | 1.83 | 10.9 | –
14 | CC1(CN)CCN(c2c(F)cc3c(=O)c(C(=O)O)cn(C4CC4)c3c2F)C1 (stereo not given) | 0.025 (≈ 0.0662 µM) | 0.05 (≈ 0.132 µM) | 0.1 (≈ 0.265 µM) | – | 0.2 (≈ 0.53 µM) | 0.006 (≈ 0.0159 µM) | 0.013 (≈ 0.0344 µM) | 0.025 (≈ 0.0662 µM) | – | 0.003 (≈ 0.00795 µM) | 0.1 | 0.095 | 2.6
